# From ChEMBL document CHEMBL1629494, “New amino acid esters of salicylanilides active against MDR-TB and other microbes” (Eur J Med Chem, 2010)
# What was measured:
# Assay type in all cases: functional
# Staphylococcus aureus [1] = experiment: Antibacterial activity against Staphylococcus aureus CCM 4516/08 after 24 hrs by broth microdilution method; details: CCM 4516/08, 24 h
# Outline: (§1)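 Broth microdilution following […], with twofold compound dilutions in Mueller-Hinton bouillon. Incubated 24 and 48 h at 35 °C in the dark in a humid atmosphere. MIC (IC80) was taken as ≥80% growth reduction versus control, read visually and photometrically.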
# Lichtheimia corymbifera [2] = experiment: Antifungal activity against Absidia corymbifera 272 after 48 hrs by broth microdilution method; details: Lichtheimia corymbifera, 272, 48 h
# Enterococcus sp. [3] = experiment: Antibacterial activity against Enterococcus sp. J14365/08 after 48 hrs by broth microdilution method; details: J14365/08, 48 h; outline: as §1
# Pichia kudriavzevii [4] = experiment: Antifungal activity against Candida krusei E28 after 24 hrs by broth microdilution method; details: E28, 24 h
# Trichosporon beigelii [5] = experiment: Antifungal activity against Trichosporon beigelii 1188 after 24 hrs by broth microdilution method; details: Trichosporon beigelii, 1188, 24 h
# Mycobacterium kansasii [6] = experiment: Antimycobacterial activity against Mycobacterium kansasii 6509/96 after 7 days by micromethod; details: 6509/96, 168 h
# Outline: (§2)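 Micromethod in Sula semisynthetic medium, with compounds added as DMSO solutions at 1000, 500, 250, 125, 62, 32, 16, 8, 4, 2, 1, 0.5, 0.25. Inoculum dilutions: H37Rv 10^-3; M. avium 330/88 10^-5; M. kansasii 235/80 10^-4; M. kansasii 6509/96 10^-5. Incubated at 37 °C, read at 14 and 21 days, and at 7 days for M. kansasii. MIC was the lowest concentration inhibiting growth.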
# Lichtheimia corymbifera [7] = experiment: Antifungal activity against Absidia corymbifera 272 after 24 hrs by broth microdilution method; details: Lichtheimia corymbifera, 272, 24 h
# Candida tropicalis [8] = experiment: Antifungal activity against Candida tropicalis 156 after 48 hrs by broth microdilution method; details: Candida tropicalis, 156, 48 h
# Escherichia coli [9] = experiment: Antibacterial activity against Escherichia coli CCM 4517 after 48 hrs by broth microdilution method; details: CCM 4517, 48 h; outline: as §1
# [10] = system: Mycobacterium tuberculosis; experiment: Antimycobacterial activity against Mycobacterium tuberculosis H37Rv 331/88 after 21 days by micromethod; details: H37Rv 331/88, 504 h; outline: as §2
# Candida albicans [11] = experiment: Antifungal activity against Candida albicans ATCC 44859 after 24 hrs by broth microdilution method; details: ATCC 44859, 24 h
# Staphylococcus aureus [12] = experiment: Antibacterial activity against methicillin-resistant Staphylococcus aureus H5996/08 after 48 hrs by broth microdilution method; details: H5996/08, 48 h; outline: as §1
# Mycobacterium kansasii [13] = experiment: Antimycobacterial activity against Mycobacterium kansasii 6509/96 after 14 days by micromethod; details: 6509/96, 336 h; outline: as §2
# Candida tropicalis [14] = experiment: Antifungal activity against Candida tropicalis 156 after 24 hrs by broth microdilution method; details: Candida tropicalis, 156, 24 h
# Candida albicans [15] = experiment: Antifungal activity against Candida albicans ATCC 44859 after 48 hrs by broth microdilution method; details: ATCC 44859, 48 h
# Mycobacterium kansasii [16] = experiment: Antimycobacterial activity against Mycobacterium kansasii 235/80 after 7 days by micromethod; details: 235/80, 168 h; outline: as §2
# Mycobacterium kansasii [17] = experiment: Antimycobacterial activity against Mycobacterium kansasii 235/80 after 21 days by micromethod; details: 235/80, 504 h; outline: as §2
# [18] = system: Trichophyton mentagrophytes; experiment: Antifungal activity against Trichophyton mentagrophytes after 48 hrs by broth microdilution method
# Aspergillus fumigatus [19] = experiment: Antifungal activity against Aspergillus fumigatus 231 after 48 hrs by broth microdilution method; details: Aspergillus fumigatus, 231, 48 h
# Aspergillus fumigatus [20] = experiment: Antifungal activity against Aspergillus fumigatus 231 after 24 hrs by broth microdilution method; details: Aspergillus fumigatus, 231, 24 h
# Pichia kudriavzevii [21] = experiment: Antifungal activity against Candida krusei E28 after 48 hrs by broth microdilution method; details: E28, 48 h
# Staphylococcus aureus [22] = experiment: Antibacterial activity against Staphylococcus aureus CCM 4516/08 after 48 hrs by broth microdilution method; details: CCM 4516/08, 48 h; outline: as §1
# Trichosporon beigelii [23] = experiment: Antifungal activity against Trichosporon beigelii 1188 after 48 hrs by broth microdilution method; details: Trichosporon beigelii, 1188, 48 h
# [24] = system: Mycobacterium tuberculosis; experiment: Antimycobacterial activity against drug-sensitive Mycobacterium tuberculosis
# [25] = system: Mycobacterium tuberculosis; experiment: Antimycobacterial activity against Mycobacterium tuberculosis H37Rv 331/88 after 14 days by micromethod; details: H37Rv 331/88, 336 h; outline: as §2
# Escherichia coli [26] = experiment: Antibacterial activity against Escherichia coli CCM 4517 after 24 hrs by broth microdilution method; details: CCM 4517, 24 h; outline: as §1
# [27] = system: Trichophyton mentagrophytes; experiment: Antifungal activity against Trichophyton mentagrophytes after 24 hrs by broth microdilution method
# Enterococcus sp. [28] = experiment: Antibacterial activity against Enterococcus sp. J14365/08 after 24 hrs by broth microdilution method; details: J14365/08, 24 h; outline: as §1
# Mycobacterium avium [29] = experiment: Antimycobacterial activity against multidrug-resistant Mycobacterium avium 330/88 after 14 days by micromethod; details: 330/88, 336 h; outline: as §2
# Nakaseomyces glabratus [30] = experiment: Antifungal activity against Candida glabrata 20/I after 24 hrs by broth microdilution method
# [31] = system: Staphylococcus epidermidis; experiment: Antibacterial activity against Staphylococcus epidermidis H6966/08 after 48 hrs by broth microdilution method; details: H6966/08, 48 h; outline: as §1
# [32] = system: Staphylococcus epidermidis; experiment: Antibacterial activity against Staphylococcus epidermidis H6966/08 after 24 hrs by broth microdilution method; details: H6966/08, 24 h; outline: as §1
# Mycobacterium kansasii [33] = experiment: Antimycobacterial activity against Mycobacterium kansasii
# Mycobacterium avium [34] = experiment: Antimycobacterial activity against Mycobacterium avium
# Mycobacterium kansasii [35] = experiment: Antimycobacterial activity against Mycobacterium kansasii 6509/96 after 21 days by micromethod; details: 6509/96, 504 h; outline: as §2
# Mycobacterium avium [36] = experiment: Antimycobacterial activity against multidrug-resistant Mycobacterium avium 330/88 after 21 days by micromethod; details: 330/88, 504 h; outline: as §2
# Klebsiella pneumoniae [37] = experiment: Antibacterial activity against Klebsiella pneumoniae D11750/08 after 48 hrs by broth microdilution method; details: D11750/08, 48 h; outline: as §1
# Klebsiella pneumoniae [38] = experiment: Antibacterial activity against Klebsiella pneumoniae D11750/08 after 24 hrs by broth microdilution method; details: D11750/08, 24 h; outline: as §1
# Staphylococcus aureus [39] = experiment: Antibacterial activity against methicillin-resistant Staphylococcus aureus H5996/08 after 24 hrs by broth microdilution method; details: H5996/08, 24 h; outline: as §1
# Mycobacterium kansasii [40] = experiment: Antimycobacterial activity against Mycobacterium kansasii 235/80 after 14 days by micromethod; details: 235/80, 336 h; outline: as §2
# Nakaseomyces glabratus [41] = experiment: Antifungal activity against Candida glabrata 20/I after 48 hrs by broth microdilution method
smiles,measurement,setting,value
CC(=O)N[C@@H](Cc1ccccc1)C(=O)Oc1cc(Cl)ccc1C(=O)Nc1ccc(Cl)c(Cl)c1,MIC,Staphylococcus aureus [1],125 µM
same,MIC,Lichtheimia corymbifera [2],> 125 µM
same,MIC,Enterococcus sp. [3],> 125 µM
same,MIC,Pichia kudriavzevii [4],> 125 µM
same,MIC,Trichosporon beigelii [5],125 µM
same,MIC,Mycobacterium kansasii [6],1 µM
same,MIC,Lichtheimia corymbifera [7],125 µM
same,MIC,Candida tropicalis [8],> 125 µM
same,MIC,Escherichia coli [9],> 125 µM
same,MIC,[10],2 µM
same,MIC,Candida albicans [11],125 µM
same,MIC,Staphylococcus aureus [12],> 125 µM
same,MIC,Mycobacterium kansasii [13],2 µM
same,MIC,Candida tropicalis [14],125 µM
same,MIC,Candida albicans [15],> 125 µM
same,MIC,Mycobacterium kansasii [16],4 µM
same,MIC,Mycobacterium kansasii [17],4 µM
same,MIC,[18],> 125 µM
same,MIC,Aspergillus fumigatus [19],> 125 µM
same,MIC,Aspergillus fumigatus [20],125 µM
same,MIC,Pichia kudriavzevii [21],> 125 µM
same,MIC,Staphylococcus aureus [22],> 125 µM
same,MIC,Trichosporon beigelii [23],> 125 µM
same,MIC,[24],1 µM
same,MIC,[25],2 µM
same,MIC,Escherichia coli [26],125 µM
same,MIC,[27],62.5 µM
same,MIC,Enterococcus sp. [28],125 µM
same,MIC,Mycobacterium avium [29],8 µM
same,MIC,Nakaseomyces glabratus [30],> 125 µM
same,MIC,[31],> 125 µM
same,MIC,[32],125 µM
same,MIC,Mycobacterium kansasii [33],1 µM
same,MIC,Mycobacterium avium [34],1 µM
same,MIC,Mycobacterium kansasii [35],4 µM
same,MIC,Mycobacterium avium [36],16 µM
same,MIC,Klebsiella pneumoniae [37],> 125 µM
same,MIC,Klebsiella pneumoniae [38],> 125 µM
same,MIC,Staphylococcus aureus [39],125 µM
same,MIC,Mycobacterium kansasii [40],4 µM
same,MIC,Nakaseomyces glabratus [41],> 125 µM
CC(=O)N[C@@H](Cc1ccccc1)C(=O)Oc1cc(Cl)ccc1C(=O)Nc1ccc(C(F)(F)F)cc1,MIC,Staphylococcus aureus [1],125 µM
same,MIC,Lichtheimia corymbifera [2],> 125 µM
same,MIC,Enterococcus sp. [3],> 125 µM
same,MIC,Pichia kudriavzevii [4],62.5 µM
same,MIC,Trichosporon beigelii [5],125 µM
same,MIC,Mycobacterium kansasii [6],4 µM
same,MIC,Lichtheimia corymbifera [7],62.5 µM
same,MIC,Candida tropicalis [8],> 125 µM
same,MIC,Escherichia coli [9],> 125 µM
same,MIC,[10],16 µM
same,MIC,Candida albicans [11],> 125 µM
same,MIC,Staphylococcus aureus [12],> 125 µM
same,MIC,Mycobacterium kansasii [13],8 µM
same,MIC,Candida tropicalis [14],> 125 µM
same,MIC,Candida albicans [15],> 125 µM
same,MIC,Mycobacterium kansasii [16],4 µM
same,MIC,Mycobacterium kansasii [17],4 µM
same,MIC,[18],> 125 µM
same,MIC,Aspergillus fumigatus [19],> 125 µM
same,MIC,Aspergillus fumigatus [20],62.5 µM
same,MIC,Pichia kudriavzevii [21],> 125 µM
same,MIC,Staphylococcus aureus [22],> 125 µM
same,MIC,Trichosporon beigelii [23],> 125 µM
same,MIC,[24],1 µM
same,MIC,[25],8 µM
same,MIC,Escherichia coli [26],> 125 µM
same,MIC,[27],125 µM
same,MIC,Enterococcus sp. [28],125 µM
same,MIC,Mycobacterium avium [29],16 µM
same,MIC,Nakaseomyces glabratus [30],> 125 µM
same,MIC,[31],> 125 µM
same,MIC,[32],125 µM
same,MIC,Mycobacterium kansasii [33],1 µM
same,MIC,Mycobacterium avium [34],1 µM
same,MIC,Mycobacterium kansasii [35],8 µM
same,MIC,Mycobacterium avium [36],32 µM
same,MIC,Klebsiella pneumoniae [37],> 125 µM
same,MIC,Klebsiella pneumoniae [38],> 125 µM
same,MIC,Staphylococcus aureus [39],125 µM
same,MIC,Mycobacterium kansasii [40],4 µM
same,MIC,Nakaseomyces glabratus [41],> 125 µM
